According to ChEMBL document CHEMBL1275356, “Redox-silent tocotrienol esters as breast cancer proliferation and migration inhibitors” (Bioorg Med Chem, 2010):

Experiments:
[1] = Cytotoxicity against mouse +SA cells after 24 hrs by MTT assay; assay type: functional, cell-based; details: +SA cell
In short: (§1)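 Compounds dissolved in DMSO, conjugated overnight to 10% BSA at 37 °C, tested at 0–40 µM, final DMSO <0.1%. +SA cells seeded at 5 × 10⁴/well or CL-S1 at 1 × 10⁵/well (six wells/group), grown 3 days (~70% confluent), then treated 24 h. MTT 0.42 mg/mL, 4 h at 37 °C; crystals dissolved in isopropanol, read at 570 nm. Cell number from standard curve; IC50 by linear regression.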

[2] = Solubility of the compound in phosphate buffer at pH 7.4 after up to 24 hrs by HPLC method relative to alpha-tocotrienol; assay type: physicochemical; details: pH 7.4, 24 h
In short: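 About 5.6 mg compound added to 3 mL pH 7.4 phosphate buffer in amber vials and shaken at 25 °C for 24 h. Centrifuged 5000 rpm, 10 min; clear supernatant sampled at 0, 1, 2, 4, 6 and 24 h. Concentration determined by HPLC with UV at 295 nm.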

[3] = system: MDA-MB-231; assay: Antimigratory activity against human MDA-MB-231 at 5 uM after 24 hrs by wound-healing assay; assay type: functional; details: MDA-MB-231, 24 h
In short: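 MDA-MB-231 grown in RPMI 1640 with 10 mM HEPES, 4 mM L-glutamine, 10% FBS, 5% CO2, 37 °C. Confluent (>95%) monolayers scratched with pipette tip, washed with PBS, then given compound in DMSO at 5 µM (DMSO vehicle control), in triplicate. After 24 h under serum starvation, cells fixed and Diff Quick stained. Migrated cells counted in ≥3 random 400× fields, mean ± SEM.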

[4] = Stability of the compound in rat plasma after 4 hrs by HPLC method relative to zero time concentration; assay type: ADME, cell-free; details: read-out: Stability
In short: (§2)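 50 µg/mL compound dissolved in rat plasma in amber vials and incubated at 37 °C. Samples taken at 0, 0.5, 1, 2, 4, 6 and 24 h, mixed with 100 µL methanol, centrifuged 14,000 rpm for 10 min. Supernatant analysed by HPLC with UV at 295 nm, relative to zero-time concentration.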

[5] = Stability of the compound in rat plasma after 24 hrs by HPLC method relative to zero time concentration; assay type: ADME, cell-free; details: read-out: Stability; in short: as §2
[6] = Chemical stability of the compound in phosphate buffer at pH 7.4 after 24 hrs by HPLC method relative to zero time concentration; assay type: physicochemical
In short: (§3)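 500 µg/mL compound dissolved in pH 7.4 phosphate buffer in amber vials and kept at 37 °C. Samples taken at 0, 0.5, 1, 2, 4, 6 and 24 h, mixed with equal volume methanol, analysed by HPLC with UV at 295 nm. Amount expressed relative to the zero-time concentration.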

[7] = Chemical stability of the compound in phosphate buffer at pH 7.4 after 1 hr by HPLC method relative to zero time concentration; assay type: physicochemical; details: pH 7.4, 1 h; in short: as §3
[8] = Cytotoxicity against mouse CL-S1 cells assessed as cell viability after 24 hrs by MTT assay; assay type: cell-based; details: cl-s1, 24 h; in short: as §1

Compound | IC50 [1] | inhibition at 5 µM [3] | other results
CC(C)=CCC/C(C)=C/CC/C(C)=C/CC[C@]1(C)CCc2cc(OC(=O)c3ccc(C(=O)O)cc3C(=O)O)c(C)c(C)c2O1 | 620 nM | – | –
CC(C)=CCC/C(C)=C/CC/C(C)=C/CC[C@]1(C)CCc2cc(O)c(C)c(C)c2O1 [GAMMA-TOCOTRIENOL] | 4000 nM | – | –
CC(C)=CCC/C(C)=C/CC/C(C)=C/CC[C@]1(C)CCc2c(C)c(OC(=O)/C=C\C(=O)O)c(C)c(C)c2O1 | 520 nM | 50% | fold change (FC) [2]: 1000; remaining at 4 h [4]: 81%; remaining at 24 h [5]: 43%; remaining at 24 h ([6]; phosphate buffer, pH 7.4, read-out: Stability): 100%
CC(C)=CCC/C(C)=C/CC/C(C)=C/CC[C@]1(C)CCc2c(C)c(OC(=O)c3cc(C(=O)O)ccc3C(=O)O)c(C)c(C)c2O1 | 1460 nM | 50% | –
CC(C)=CCC/C(C)=C/CC/C(C)=C/CC[C@]1(C)CCc2cc(OC(=O)c3cc(C(=O)O)ccc3C(=O)O)c(C)c(C)c2O1 | 1440 nM | – | –
CC(C)=CCC/C(C)=C/CC/C(C)=C/CC[C@]1(C)CCc2c(C)c(OC(=O)c3ccc(C(=O)O)cc3C(=O)O)c(C)c(C)c2O1 | 1500 nM | 50% | –
CC(C)=CCC/C(C)=C/CC/C(C)=C/CC[C@]1(C)CCc2cc(OC(=O)/C=C\C(=O)O)cc(C)c2O1 | 870 nM | – | –
CC(C)=CCC/C(C)=C/CC/C(C)=C/CC[C@]1(C)CCc2c(C)c(O)c(C)c(C)c2O1 [ALPHA-TOCOTRIENOL] | 5000 nM | – | Stability [7]: Unstable; Stability ([6]; buffer, pH 7.4, 24 h): Unstable
CC(C)=CCC/C(C)=C/CC/C(C)=C/CC[C@]1(C)CCc2cc(O)cc(C)c2O1 [DELTA-TOCOTRIENOL] | 3000 nM | – | –
CC(C)=CCC/C(C)=C/CC/C(C)=C/CC[C@]1(C)CCc2cc(OC(=O)c3cc(C(=O)O)ccc3C(=O)O)cc(C)c2O1 | 1500 nM | 50% | –
CC(C)=CCC/C(C)=C/CC/C(C)=C/CC[C@]1(C)CCc2cc(OC(=O)CC(C)CC(=O)O)c(C)c(C)c2O1 (stereo not given in full) | 19200 nM | – | Activity [8]: Non-toxic
CC(=O)Oc1cc(C(=O)Oc2cc3c(c(C)c2C)O[C@](C)(CC/C=C(\C)CC/C=C(\C)CCC=C(C)C)CC3)cc(OC(C)=O)c1OC(C)=O | 1720 nM | – | –
CC(C)=CCC/C(C)=C/CC/C(C)=C/CC[C@]1(C)CCc2cc(OC(=O)c3ccccc3)c(C)c(C)c2O1 | 6550 nM | 50% | Activity [8]: Non-toxic
CC(=O)Oc1ccc(/C=C/C(=O)Oc2cc3c(c(C)c2C)O[C@](C)(CC/C=C(\C)CC/C=C(\C)CCC=C(C)C)CC3)cc1OC(C)=O | > 40000 nM | – | Activity [8]: Non-toxic
CC(C)=CCC/C(C)=C/CC/C(C)=C/CC[C@]1(C)CCc2cc(OC(=O)/C=C\C(=O)O)c(C)c(C)c2O1 | 2300 nM | 50% | –
